In the EternaBench riboswitch data:

Tested on: MS2 coat protein
Assay: apparent Kd, MS2 coat protein; higher = weaker binding; RNA-MaP array; FMN 200 µM where present
Summary of the method: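 The apparent Kd comes from binding curves fitted cluster by cluster, filtered, and summarised as a median. Those curves followed SNAP-549-labelled MS2 coat protein from 0.7 or 1.5 nM, doubling to 3 µM, on Illumina sequencing-chip clusters where stalled E. coli RNA polymerase had transcribed the designs, without and then with constant ligand. The buffer was 100 mM Tris-HCl pH 7.5, 80 mM KCl, 4 mM MgCl2, BSA, DTT, yeast tRNA and Tween-20, and green signal was normalised to red-channel RNA signal and control-cluster median Fmax.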

[1] = designed as: OFF switch for flavin mononucleotide, no ligand
[2] = ligand present: flavin mononucleotide, designed as: OFF switch for flavin mononucleotide
[3] = designed as: ON switch for flavin mononucleotide, no ligand
[4] = ligand present: flavin mononucleotide, designed as: ON switch for flavin mononucleotide

Sequence	apparent Kd [1] [nM]	apparent Kd [2] [nM]	apparent Kd [3] [nM]	apparent Kd [4] [nM]
UUAUGUUUUGUAGGAUAUCAUUAGUUAUGUAUUAUAAUUGAAAUUUUGAUUUGAGAAGGACAUUUACAUGAGGAUCACCCAUGU	13.4	9.92	–	–
GUCAUACAUGAGGAUCACCCAUGUAAGGAUAUGCUAGCGGUCGGAAGACUGACUGCUAGCAGAAGGUACAUGAU	67.1	92.5	–	–
CUUUUGUGAGGAUAUCAGUAGUAUAAAAUAAAAUAUACUACUGAGAAGGCACAUGAGGAUCACCCAUGUUCCUC	38.3	263	–	–
GUACUAAAGCUUUGCUUUAGUCGUACAUGAGGAUCACCCAUGUAGGAUAUGGUAGGCUUUGCUUACUAGAAGGAUAGAGUGAUC	110	36.1	–	–
UCAUGAUAUGUAGGAUAUCACAUUUAUUGAUUAAUAUAUGAAUAUAGAAUUUGAGAAGGACAUUUACAUGAGGAUCACCCAUGU	15.8	16.7	–	–
GUGGAGUACGUAGGAUAUGUAGGAUAUUCCUACAUGAGGAUCACCCAUGUUGACAUGGAGGAAGGACAGAAGGACGUGCUCCAG	–	–	265	256
UUACUCAUGUAAGGAUAUGCAGCCGUUUCGGCUGCAGAAGGUACUAUAAUACAUGAGGAUCACCCAUGUCUCUAUUAUUUAGUG	–	–	52.8	87.5
GUGCGCGGCUAGGAUAUUGUGGGUUUUUGUCUGCGAGAAGGUGCCACAUGAGGAUCACCCAUGUGGUGUUGCUC	24.1	30	–	–
UUCAUGUGAGGAUAUAGUACUCCUUCUAUUAUUAUUGAGUAUUAGAAGGCACAUGAGGAUCACCCAUGUAGUAC	29.8	43.4	–	–
GACAUACAUGAGGAUCACCCAUGUACAGACGUACAAGGAUAUGUGUGGAAACCGUACUAUACAGAAGGUGUUUGUC	–	–	73.1	33.9
GAGUGGAAGUAAGGAUAUAUAAUGAUAAUCACAGUAGAAGGUACUAACAUGAGGAUCACCCAUGUAGGACUAUACCAGAGAGGG	–	–	17.4	16
GGAGACCUCACAGGAUAUGCUGGACUUUGUCCAGCAGAAGGGUGACUAAACAUGAGGAUCACCCAUGUGGUCUCCAAAUUUAAU	–	–	740	68.2
GGACUGGACUAGAAGGGUGAUGCGCUCGCAGACACAGGAUAUAGUCACAUGAGGAUCACCCAUGUCGGUCCAUGUAAAGAAACU	–	–	20.2	14.8
AUGCUUUAUGUAGGAUAUUCAAACGGUAAGAAUGGAGAAGGACAUGAGGAUCACCCAUGUAAAAUAUUAUUAGAUAUCAUACAU	22.1	19.4	–	–
ACAUGAGGAUCACCCAUGUAUUACAUGGUUAAGUUUAUUAACAGAAGGCGAAAUUACCACUUUUUCGAGGAUAUGUAUUCUAUA	38.2	52.7	–	–
GAUCCUUCUGUUAGGAUAUGCUUUGGGCUUUCGCAGCAGAAGGAACAUGAGGAUCACCCAUGUCCGAUGCCGUC	77.5	81.3	–	–
CUUUAAGUCGAGAAGGACAUGAGGAUCACCCAUGUAGGAUAUCGAUUAGCUUGCAUCCCGAGCCGCAUCGGUGUGACUGGUGGG	–	–	36.5	7.83
AUACUAAAUGAAGGAUAUCUAAGCAUAAACCUGAGAGAAGGUCAUUUUUACAUGAGGAUCACCCAUGUUGUGGUUAAUGGGUUA	216	317	–	–
GUCACUAGAGGAUAUACAAUGGUAUAUGAUCCUAGAGACAUACAUGAGGAUCACCCAUGUAGAAGGCUAGUAAU	81.7	46.6	–	–
UUUGUCUGUGUGAGGAUAUACUUUUUUUGGUUUUUGUAGAAGGCACAUGAGGAUCACCCAUGUAUUUUGUUGUG	37.7	50.2	–	–
UUCUUGCAAGGAUAUGAUUUAAGUAACAUGAGGAUCACCCAUGUUUUUCCGUUGUUAUGUUCAGAAGGUGCGUGAU	55.8	63.3	–	–

Sequence	apparent Kd [1] [nM]	apparent Kd [2] [nM]	apparent Kd [3] [nM]	apparent Kd [4] [nM]
UUUUAACAUGAGGAUCACCCAUGUGAGGAUAUCGAAAUUUAUAUUUAUAUUUAUAAUUCGAGAAGGCACAUUUU	179	141	–	–
GACUCGAAUGUAGGAUAUGCUGAGGAUAACUCAGCAGAAGGACAUGAGGAUCACCCAUGUAAAUGAGUGAAUAAUAAACGAGUC	1400	129	–	–
UAAACACCCUCAUGUGCCUGAGGACAUGAGGAUCACCCAUGUAAGGAUAUAGCCAUUAAAUCUAACUAGAAGGUAUAGGAAAUC	597	476	–	–
GUCAGCUCGUGAGGAUAUACAUGUGCUGGAAACAGCACUAAUUAAAUCACAUGAGGAUCACCCAUGUAGAAGGCACGAGCUGAU	16.4	23.6	–	–
GUAGUUGUGUGGUUGAGGAUAGGGCAGGAUAUACAUGAGGAUCACCCAUGUGAAGCGGGAAGGAGGUAGAAGGGCCAACGUCAU	13.7	10.9	–	–
GCGUCAGAAUUAAUUGUGACAGGCAGAAGGCUAUAUCUUAUGUUAGACAUGAGGAUCACCCAUGUAGAGGAUAUGCAGUUACAC	7.77	17	–	–
AUCAGCUCGUCAGGAUAUACGUCCCUGCGUCAGCAGUGUGGUAAGAUCACAUGAGGAUCACCCAUGUAGAAGGGACGAGCUGAU	22.9	312	–	–
GGAGCGGAAGGAUAUGCUGCGGGAUUGAAUGGAAAGAAAAUACAUGAGGAUCACCCAUGUAGAAGGUCCGUGAA	18.2	54.2	–	–
GCCGAUUAAGUCAGGAUAUACCUAUGGAUACAUAGGUAGAAGGGACAUGAGGAUCACCCAUGUUCCUCACCGGC	14.8	21.8	–	–
UCGUACAUUCGAGGAUAUCGGUGAUAAAUAAUACGAGAAGGCGAUUUUAGGCAUAACGCCUUAGACAUGAGGAUCACCCAUGUA	–	–	68.1	55.1
AUAAAACAUGAGGAUCACCCAUGUCAACAAAGUCGAGGAUAUGGGCAAAUAAAAUAAGAACCAGAAGGCGAAUUAU	–	–	210	38.6
UUGUUGUGAGGAUAUCCAAUAUAUGACAUGAGGAUCACCCAUGUUUCCACUCGUACCUCCGGAGAAGGCACUUAUU	31.7	28.7	–	–
CUUUUGUGAGGAUAUUCGUAGUAGGUAAAUAAAACUAUUACGGAGAAGGCACAUGAGGAUCACCCAUGUUCCUU	18.1	54.2	–	–
AUGAGUAAAGCAGGAUAUCUAUUGUCUCUGUAACAUGAGGAUCACCCAUGUAGAGAAGGGCUUAGUCAUACACUUCGAAGUUGA	9.13	10.1	–	–
CCAUAAAAGAUCCAAAAUUACAACAUGAGGAUCACCCAUGUGCAGGAUAUCGUGAAAGUAAAAUACGAGAAGGGCAAACACUGC	365	442	–	–
GAAUACACCCGACGGGUGUCCGGCAAGGAUAUGAUGAGGGCGAUGCUACAUGAGGAUCACCCAUGUCAGAAGGUGCCCUCCAGG	6.59	7.19	–	–
UUGUUGUAUGUAGGAUAUGCGUAUUGUUAUUAUGCAGAAGGACAUGAGGAUCACCCAUGUAUAUUAUUAUUAUAUAUUAUAUAU	26.3	43.5	–	–
CUUCGGGCAGGAUAUGCUGUUUGUGACAUGAGGAUCACCCAUGUGAUGCAGUUUGGGUGUGCAGAAGGGCCUGAGU	54.6	67.2	–	–
GUAUCGUGAGGAUAUCAUGAUUGACUUUUAUUUUGUCAGCGUGAGAAGGCACAUGAGGAUCACCCAUGUGAUUA	22.6	50.5	–	–
CGUUGACAUGAGGAUCACCCAUGUCAGAUUUGGUCAGGAUAUGGUGUGGUUUGGCUAUUGCCAGAAGGGACGUUUG	–	–	92.1	58.5
AGAAACUACGAGAAGGACAUGUGGUCCAAAACAAACAUGAGGAUCACCCAUGUAGGAUAUCGUAGUUUCAGGAUCGUGAGAUCA	284	61.8	–	–
